From ChEMBL document CHEMBL4152234, “Aminobenzothiazole derivatives stabilize the thermolabile p53 cancer mutant Y220C and show anticancer activity in p53-Y220C cell lines” (Eur J Med Chem, 2018)
Activity calls are given as the source filed them. The calls are words filed in the database; no cut-off is given here.

Columns and labels:
[1] = target: T1, Cellular tumor antigen p53 (Homo sapiens, UniProt P04637); test: Activation of p53 in human NUGC4 cells assessed as change in CASP9 mRNA level at 60 uM after 18 hrs by RT-PCR method relative to control; assay type: cell-based; details: read-out: FC
Method in brief: (§1)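 p53 signaling qPCR array of 84 p53-pathway genes. Cells were treated in 6-well plates for 18 h with 0.5% DMSO in compound and control samples. Total RNA was extracted and fold-changes were obtained by the ΔΔCt method against untreated control, with β2-microglobulin (B2M) as housekeeping gene. Two independent biological replicates per cell line.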

[2] = target: T1, Cellular tumor antigen p53; test: Activation of p53 in human NUGC4 cells assessed as change in SIRT1 mRNA level at 60 uM after 18 hrs by RT-PCR method relative to control; assay type: cell-based; details: read-out: FC
[3] = target: T1, Cellular tumor antigen p53; test: Activation of p53 in human NUGC4 cells assessed as change in BCL2A1 mRNA level at 60 uM after 18 hrs by RT-PCR method relative to control; assay type: cell-based; details: read-out: FC
Method in brief: (§2)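 p53 signalling qPCR array covering 84 p53 pathway genes. Cells were exposed for 18 h, and compound and control wells both held 0.5% DMSO. Total RNA was extracted and purified. Fold-changes were calculated by the ΔΔCt method against the untreated sample, with β2-microglobulin (B2M) as the housekeeping gene. Each cell line was run in two independent biological replicates.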

[4] = target: T1, Cellular tumor antigen p53; test: Activation of p53 in human NUGC4 cells assessed as change in F0X03 mRNA level at 60 uM after 18 hrs by RT-PCR method relative to control; assay type: cell-based; details: read-out: FC; method in brief: as §1
Huh-7 [5] = test: Upregulation of MDM2 mRNA level in p53 Y220C mutant knockout human HuH7 cells at 30 uM after 18 hrs by RT-PCR method; assay type: functional, cell-based
[6] = system: Cellular tumor antigen p53 (Homo sapiens), P04637 [Y220C]; test: Activation of p53 Y220C mutant in human NUGC3 cells assessed as change in FASLG mRNA level at 60 uM after 18 hrs by RT-PCR method relative to control; assay type: cell-based
Method in brief: (§3)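 p53 signalling qPCR array covering 84 genes. Cells were exposed for 18 h, with 0.5% DMSO in both compound and control samples. Total RNA was extracted and purified. Fold-changes were calculated by ΔΔCt using β2-microglobulin (B2M) as the housekeeping gene. Two independent biological replicates were run per cell line.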

[7] = system: Cellular tumor antigen p53 (Homo sapiens), P04637 [Y220C]; test: Activation of p53 Y220C mutant in human NUGC3 cells assessed as change in GADD45A mRNA level at 60 uM after 18 hrs by RT-PCR method relative to control; assay type: cell-based; method in brief: as §3
[8] = system: Cellular tumor antigen p53 (Homo sapiens), P04637 [Y220C]; test: Activation of p53 Y220C mutant in human NUGC3 cells assessed as change in GML mRNA level at 60 uM after 18 hrs by RT-PCR method relative to control; assay type: cell-based; method in brief: as §3
[9] = system: Cellular tumor antigen p53 (Homo sapiens), P04637 [Y220C]; test: Activation of p53 Y220C mutant in human NUGC3 cells assessed as change in NFKB1 mRNA level at 60 uM after 18 hrs by RT-PCR method relative to control; assay type: cell-based; method in brief: as §2
[10] = target: T1, Cellular tumor antigen p53; test: Activation of p53 in human NUGC4 cells assessed as change in EGR1 mRNA level at 60 uM after 18 hrs by RT-PCR method relative to control; assay type: cell-based; details: read-out: FC; method in brief: as §1
[11] = system: Cellular tumor antigen p53 (Homo sapiens), P04637 [Y220C]; test: Activation of p53 Y220C mutant in human NUGC3 cells assessed as change in F0X03 mRNA level at 60 uM after 18 hrs by RT-PCR method relative to control; assay type: cell-based; method in brief: as §3
[12] = target: T1, Cellular tumor antigen p53; test: Activation of p53 in human NUGC4 cells assessed as change in E2F3 mRNA level at 60 uM after 18 hrs by RT-PCR method relative to control; assay type: cell-based; details: read-out: FC; method in brief: as §1
[13] = system: Cellular tumor antigen p53 (Homo sapiens), P04637 [Y220C]; test: Activation of p53 Y220C mutant in human NUGC3 cells assessed as change in S1AH1 mRNA level at 60 uM after 18 hrs by RT-PCR method relative to control; assay type: cell-based; method in brief: as §2
[14] = system: Cellular tumor antigen p53 (Homo sapiens), P04637 [Y220C]; test: Activation of p53 Y220C mutant in human NUGC3 cells assessed as change in TP73 mRNA level at 60 uM after 18 hrs by RT-PCR method relative to control; assay type: cell-based; method in brief: as §2
[15] = target: T1, Cellular tumor antigen p53; test: Activation of p53 in human NUGC4 cells assessed as change in CDC25A mRNA level at 60 uM after 18 hrs by RT-PCR method relative to control; assay type: cell-based; details: read-out: FC; method in brief: as §1
[16] = target: T1, Cellular tumor antigen p53; test: Activation of p53 in human NUGC4 cells assessed as change in PTTG1 mRNA level at 60 uM after 18 hrs by RT-PCR method relative to control; assay type: cell-based; details: read-out: FC
[17] = system: Cellular tumor antigen p53 (Homo sapiens), P04637 [Y220C]; test: Activation of p53 Y220C mutant in human NUGC3 cells assessed as change in ADGRB1 mRNA level at 60 uM after 18 hrs by RT-PCR method relative to control; assay type: cell-based; method in brief: as §3
[18] = target: T1, Cellular tumor antigen p53; test: Activation of p53 in human NUGC4 cells assessed as change in CCNB1 mRNA level at 60 uM after 18 hrs by RT-PCR method relative to control; assay type: cell-based; details: read-out: FC; method in brief: as §1
[19] = system: Cellular tumor antigen p53 (Homo sapiens), P04637 [Y220C]; test: Activation of p53 Y220C mutant in human NUGC3 cells assessed as change in MLH1 mRNA level at 60 uM after 18 hrs by RT-PCR method relative to control; assay type: cell-based; method in brief: as §2
[20] = target: T1, Cellular tumor antigen p53; test: Activation of p53 in human NUGC4 cells assessed as change in HK2 mRNA level at 60 uM after 18 hrs by RT-PCR method relative to control; assay type: cell-based; details: read-out: FC; method in brief: as §1
[21] = target: T1, Cellular tumor antigen p53; test: Activation of p53 in human NUGC4 cells assessed as change in TP53 mRNA level at 60 uM after 18 hrs by RT-PCR method relative to control; assay type: cell-based; details: read-out: FC
[22] = system: Cellular tumor antigen p53 (Homo sapiens), P04637 [Y220C]; test: Activation of p53 Y220C mutant in human NUGC3 cells assessed as change in CCNH mRNA level at 60 uM after 18 hrs by RT-PCR method relative to control; assay type: cell-based; method in brief: as §3
[23] = system: Cellular tumor antigen p53 (Homo sapiens), P04637 [Y220C]; test: Activation of p53 Y220C mutant in human NUGC3 cells assessed as change in SIRT1 mRNA level at 60 uM after 18 hrs by RT-PCR method relative to control; assay type: cell-based; method in brief: as §2
[24] = system: Cellular tumor antigen p53 (Homo sapiens), P04637 [Y220C]; test: Activation of p53 Y220C mutant in human NUGC3 cells assessed as change in CCNE1 mRNA level at 60 uM after 18 hrs by RT-PCR method relative to control; assay type: cell-based; method in brief: as §3
[25] = target: T1, Cellular tumor antigen p53; test: Activation of p53 in human NUGC4 cells assessed as change in CDK1 mRNA level at 60 uM after 18 hrs by RT-PCR method relative to control; assay type: cell-based; details: read-out: FC; method in brief: as §1
Huh-7 [26] = test: Upregulation of BAX mRNA level in p53 Y220C mutant knockout human HuH7 cells at 30 uM after 18 hrs by RT-PCR method; assay type: functional, cell-based
[27] = system: Cellular tumor antigen p53 (Homo sapiens), P04637 [Y220C]; test: Activation of p53 Y220C mutant in human NUGC3 cells assessed as change in JUN mRNA level at 60 uM after 18 hrs by RT-PCR method relative to control; assay type: cell-based; method in brief: as §2
[28] = system: Cellular tumor antigen p53 (Homo sapiens), P04637 [Y220C]; test: Activation of p53 Y220C mutant in human NUGC3 cells assessed as change in CDK4 mRNA level at 60 uM after 18 hrs by RT-PCR method relative to control; assay type: cell-based; method in brief: as §3
[29] = system: Cellular tumor antigen p53 (Homo sapiens), P04637 [Y220C]; test: Activation of p53 Y220C mutant in human NUGC3 cells assessed as change in HK2 mRNA level at 60 uM after 18 hrs by RT-PCR method relative to control; assay type: cell-based; method in brief: as §3

Compound: CCNC(=O)c1c(O)c(I)c(-n2cccc2)c2sc(N(CC)CC)nc12
- fold induction at 60 µM [1]: 1
- fold induction at 60 µM [2]: 0.9
- fold induction at 60 µM [3]: 6.1
- fold induction at 60 µM [4]: 0.8
- Activity (Huh-7 [5]): inactive
- fold change (FC) [6]: 1.1
- fold change (FC) [7]: 2.2
- fold change (FC) [8]: 3.1
- fold change (FC) [9]: 1.5
- fold induction at 60 µM [10]: 0.7
- fold change (FC) [11]: 2
- fold induction at 60 µM [12]: 0.7
- fold change (FC) [13]: 1.5
- fold change (FC) [14]: 1.2
- fold induction at 60 µM [15]: 0.4
- fold induction at 60 µM [16]: 0.9
- fold change (FC) [17]: 1.5
- fold induction at 60 µM [18]: 0.7
- fold change (FC) [19]: 5.4
- fold induction at 60 µM [20]: 0.8
- fold induction at 60 µM [21]: 0.8
- fold change (FC) [22]: 1.4
- fold change (FC) [23]: 1.7
- fold change (FC) [24]: 1.2
- fold induction at 60 µM [25]: 0.8
- Activity (Huh-7 [26]): inactive
- fold change (FC) [27]: 0.9
- fold change (FC) [28]: 1.3
- fold change (FC) [29]: 1.7
